Measured values: article PMC7112006 (Bioorganic Chemistry, 2010)

Legend:
[1] = tested on: human T-lymphocyte cells (Molt4/C8); assay: Cytostatic assay, inhibition of tumor cell proliferation; assay type: cell-based; conditions: Molt4/C8, read-out: IC50 (50% inhibitory concentration, tumor cell proliferation)
[2] = molecular target: T1, human recombinant thymidine phosphorylase (Homo sapiens, UniProt P19971); assay: Thymidine phosphorylase assay, conversion to the free base; assay type: biochemical; conditions: purified recombinant enzyme, 100 μM substrate, 20, 40 and 60 min; data not shown
T1 sequence (P19971 11-482): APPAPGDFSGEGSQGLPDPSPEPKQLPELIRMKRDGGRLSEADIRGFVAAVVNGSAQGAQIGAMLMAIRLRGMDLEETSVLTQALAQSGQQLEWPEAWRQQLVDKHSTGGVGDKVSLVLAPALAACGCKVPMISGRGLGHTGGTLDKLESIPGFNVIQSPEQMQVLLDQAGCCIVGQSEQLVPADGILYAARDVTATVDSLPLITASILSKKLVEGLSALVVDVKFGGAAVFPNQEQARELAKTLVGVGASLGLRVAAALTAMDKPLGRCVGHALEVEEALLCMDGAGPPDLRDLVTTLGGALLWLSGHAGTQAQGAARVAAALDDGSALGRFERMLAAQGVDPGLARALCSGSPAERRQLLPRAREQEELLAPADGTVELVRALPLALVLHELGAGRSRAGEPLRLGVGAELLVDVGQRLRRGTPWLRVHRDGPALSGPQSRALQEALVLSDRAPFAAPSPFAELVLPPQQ
Outline: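 Aliquots taken at 20, 40 and 60 min and heat-inactivated at 95 °C for 3 min. Free base quantified by RP-8 HPLC with phosphate/heptane sulfonate (pH 3.2) to acetonitrile gradient; UV detection at 267 nm.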

[3] = molecular target: uridine phosphorylase type 1 (Homo sapiens, UniProt Q16831); assay: Uridine phosphorylase assay, conversion to the free base; assay type: biochemical; conditions: purified recombinant enzyme, 100 μM substrate, 20, 40 and 60 min; data not shown
Outline: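 Samples taken at 20, 40 and 60 min and heated at 95 °C for 3 min. Nucleoside and free base separated on RP-8 HPLC with phosphate/heptane sulfonate (pH 3.2) to acetonitrile gradient; UV detection at 267 nm.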

Chain of uridine phosphorylase type 1 (Q16831 whole entry): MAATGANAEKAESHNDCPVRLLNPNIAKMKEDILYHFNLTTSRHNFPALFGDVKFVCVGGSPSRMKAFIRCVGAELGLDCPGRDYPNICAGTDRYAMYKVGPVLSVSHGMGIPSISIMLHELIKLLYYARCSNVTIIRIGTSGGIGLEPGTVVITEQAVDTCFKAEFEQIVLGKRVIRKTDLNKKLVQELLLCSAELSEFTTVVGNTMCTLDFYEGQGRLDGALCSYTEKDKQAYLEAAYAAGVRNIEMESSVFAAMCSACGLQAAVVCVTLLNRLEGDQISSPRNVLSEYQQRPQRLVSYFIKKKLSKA

Structure (SMILES): Nc1ccn([C@@H]2O[C@H](CO)[C@@H](O)[C@H](F)[C@H]2O)c(=O)n1 [3f, 1-(3-Deoxy-3-fluoro-β-D-glucopyranosyl)cytosine]
- IC50 [1]: 163 ± 21 µM

Structure (SMILES): Nc1ncnc2c1ncn2[C@@H]1O[C@H](CO)[C@@H](O)[C@H](F)[C@H]1O [3g, 9-(3-Deoxy-3-fluoro-β-D-glucopyranosyl)adenine]
- IC50 [1]: 183 ± 24 µM

Structure (SMILES): Cc1cn([C@H]2C[C@H](O)[C@@H](CO)O2)c(=O)[nH]c1=O [thymidine]
- hydrolysis to the free pyrimidine base by thymidine phosphorylase (TPase) [2]: readily converted

Structure (SMILES): O=c1ccn([C@@H]2O[C@H](CO)[C@@H](O)[C@H]2O)c(=O)[nH]1 [uridine]
- hydrolysis to the free pyrimidine base by uridine phosphorylase type I (UPase) [3]: readily converted
